Assay results as given in ChEMBL document CHEMBL4411315, “Discovery of Novel Dual Histone Deacetylase and Mammalian Target of Rapamycin Target Inhibitors as a Promising Strategy for Cancer Therapy” (J Med Chem, 2019).
pIC50: −log10 of the molar value. Active and inactive are the calls of the source. No cut-off for these calls is given here.

Legend:
[1] = tested on: MM1.S; experiment: Induction of apoptosis in human MM1S cells assessed as early apoptotic cells at 40 nM after 48 hrs by Annexin V-FITC/propidium iodide staining-based flow cytometric analysis (reference value: 0.38%); assay type: functional
[2] = tested on: MV4-11; experiment: Induction of apoptosis in human MV4-11 cells assessed as necrotic cells at 20 nM after 48 hrs by Annexin V-FITC/propidium iodide staining-based flow cytometric analysis (reference value: 0.17%); assay type: functional
[3] = target: T1, Serine/threonine-protein kinase mTOR (Homo sapiens, UniProt P42345); experiment: Inhibition of mTOR in human MV4-11 cells assessed as decrease in Akt phosphorylation at S473 residues at 0.01 to 10 uM after 24 hrs by Western blot analysis; assay type: cell-based
How it was run: (§1)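 Treatment of MV4-11 cells lasted 24 h at 0.01, 0.1, 1 and 10 μM. Lysis in RIPA buffer and BCA quantitation, then 30 μg protein by SDS-PAGE, PVDF transfer, 5% milk block, primary antibody overnight at 4 °C, HRP secondary 1 h and ECL detection. p-p70S6K (T389), p-4EBP1 (S65), p-Akt (S473) and p-ERK were probed.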

[4] = target: T1, Serine/threonine-protein kinase mTOR; experiment: Inhibition of human recombinant mTOR expressed in mammalian expression system assessed as residual activity at 1 uM
How it was run: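 Radiometric kinase panel (99 kinases) run at 1 μM inhibitor in duplicate with [γ-33P]ATP, kinase-specific buffer and substrate at room temperature. The reaction was started with Mg/ATP and stopped with 0.5% phosphoric acid, then spotted on P30 filtermat, washed and scintillation counted. Results are expressed as % remaining activity versus DMSO control.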

[5] = target: T1, Serine/threonine-protein kinase mTOR; experiment: Inhibition of mTOR in human MV4-11 cells assessed as decrease in ERK phosphorylation after 24 hrs by Western blot analysis; assay type: cell-based; how it was run: as §1
[6] = target: Histone deacetylase 3 (Homo sapiens, UniProt O15379); experiment: Inhibition of recombinant full length HDAC3 (unknown origin) using Ac-peptide-AMC as substrate preincubated for 15 mins followed by substrate addition and measured after 1 hr by fluorescence assay
[7] = tested on: MM1.S; experiment: Induction of apoptosis in human MM1S cells assessed as viable cells at 40 nM after 48 hrs by Annexin V-FITC/propidium iodide staining-based flow cytometric analysis (reference value: 98.9%); assay type: functional; conditions: read-out: Activity
[8] = tested on: MV4-11; experiment: Induction of apoptosis in human MV4-11 cells assessed as early apoptotic cells at 20 nM after 48 hrs by Annexin V-FITC/propidium iodide staining-based flow cytometric analysis (reference value: 10.7%); assay type: functional
[9] = target: PI3-kinase p110-alpha/p85-alpha (Homo sapiens) (UniProt P27986+P42336); experiment: Inhibition of recombinant human full length N-terminal His-tagged/untagged p110alpha/p85alpha expressed in baculovirus expression system at 1000 nM using PIP2 as substrate after 1 hr by Kinase-Glo reagent-based assay relative to control
How it was run: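 PI3Kα (p110α/p85α) incubated with PIP2 substrate and ATP in kinase buffer for 1 h at room temperature. Kinase-Glo reagent was then added for 15 min before luminescence read-out. Inhibition rate at 100 or 1000 nM is the mean of at least two experiments.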

[10] = tested on: MV4-11; experiment: Cell cycle arrest in human MV4-11 cells assessed as accumulation at S phase at 1.25 nM after 24 hrs by propidium iodide/RNase staining-based FACS analysis (reference value: 36.42%); assay type: functional
[11] = target: Histone deacetylase 1/2/3 (Homo sapiens) (UniProt Q13547+O15379+Q92769); experiment: Inhibition of HDAC1/2/3 in human MV4-11 cells assessed as increase in H3 acetylation after 6 hrs by Western blot analysis; assay type: cell-based
How it was run: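 MV4-11 cells treated 6 h at 0.01, 0.1 or 1 μM. Whole-cell protein extracted in RIPA buffer and quantified by BCA. 30 μg protein run on SDS-PAGE and transferred to PVDF. Blocked 1 h in 5% milk, primary antibody overnight at 4 °C, HRP secondary 1 h, ECL detection. Acetyl-histone H3 and acetyl-α-tubulin probed, with GAPDH as loading control.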

[12] = tested on: MM1.S; experiment: Cell cycle arrest in human MM1S cells assessed as accumulation at G2/M phase at 2.5 nM after 24 hrs by propidium iodide/RNase staining-based FACS analysis (reference value: 26.29%); assay type: functional
[13] = tested on: MV4-11; experiment: Cell cycle arrest in human MV4-11 cells assessed as accumulation at S phase at 2.5 nM after 24 hrs by propidium iodide/RNase staining-based FACS analysis (reference value: 36.42%); assay type: functional
[14] = tested on: MV4-11; experiment: Induction of apoptosis in human MV4-11 cells assessed as early apoptotic cells at 80 nM after 48 hrs by Annexin V-FITC/propidium iodide staining-based flow cytometric analysis (reference value: 10.7%); assay type: functional
[15] = tested on: MM1.S; experiment: Induction of apoptosis in human MM1S cells assessed as viable cells at 20 nM after 48 hrs by Annexin V-FITC/propidium iodide staining-based flow cytometric analysis (reference value: 98.9%); assay type: functional; conditions: read-out: Activity
[16] = target: Histone deacetylase 7 (Homo sapiens, UniProt Q8WUI4); experiment: Inhibition of recombinant full length N-terminal GST-tagged human HDAC7 expressed in baculovirus expression system using Ac-peptide-AMC as substrate preincubated for 15 mins followed by substrate addition and measured after 1 hr by fluorescence assay
[17] = tested on: MM1.S; experiment: Cell cycle arrest in human MM1S cells assessed as accumulation at S phase at 10 nM after 24 hrs by propidium iodide/RNase staining-based FACS analysis (reference value: 24.49%); assay type: functional
[18] = tested on: MM1.S; experiment: Induction of apoptosis in human MM1S cells assessed as early apoptotic cells at 80 nM after 48 hrs by Annexin V-FITC/propidium iodide staining-based flow cytometric analysis (reference value: 0.38%); assay type: functional
[19] = tested on: MV4-11; experiment: Induction of apoptosis in human MV4-11 cells assessed as late apoptotic cells at 160 nM after 48 hrs by Annexin V-FITC/propidium iodide staining-based flow cytometric analysis (reference value: 5.03%); assay type: functional
[20] = tested on: MV4-11; experiment: Induction of apoptosis in human MV4-11 cells assessed as necrotic cells at 320 nM after 48 hrs by Annexin V-FITC/propidium iodide staining-based flow cytometric analysis (reference value: 0.17%); assay type: functional
[21] = tested on: MM1.S; experiment: Cell cycle arrest in human MM1S cells assessed as accumulation at G0/G1 phase at 2.5 nM after 24 hrs by propidium iodide/RNase staining-based FACS analysis (reference value: 49.22%); assay type: functional
[22] = tested on: MM1.S; experiment: Cell cycle arrest in human MM1S cells assessed as accumulation at S phase at 1.25 nM after 24 hrs by propidium iodide/RNase staining-based FACS analysis (reference value: 24.49%); assay type: functional
[23] = Toxicity against NOD/SCID mouse xenografted with human MV4-11 cells assessed as mouse survival at 10 mg/kg, iv administered every 2 days for 6 days; assay type: organism-based; conditions: in vivo
How it was run: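 MV4-11 cells (10^7 in 100 μL serum-free IMDM) were injected s.c. into the right flank of female NOD/SCID mice aged 5-6 weeks. Groups of 6 were randomised at 100-200 mm3. Dosing was i.v. every 2 days in physiological saline containing 2.5% DMSO and 10% cyclodextrin, pH 9. Tumours were measured by caliper every 2 days. Survivors were counted.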

[24] = tested on: MM1.S; experiment: Cell cycle arrest in human MM1S cells assessed as accumulation at G2/M phase at 5 nM after 24 hrs by propidium iodide/RNase staining-based FACS analysis (reference value: 26.29%); assay type: functional

Sequence of Histone deacetylase 3 (O15379 whole entry): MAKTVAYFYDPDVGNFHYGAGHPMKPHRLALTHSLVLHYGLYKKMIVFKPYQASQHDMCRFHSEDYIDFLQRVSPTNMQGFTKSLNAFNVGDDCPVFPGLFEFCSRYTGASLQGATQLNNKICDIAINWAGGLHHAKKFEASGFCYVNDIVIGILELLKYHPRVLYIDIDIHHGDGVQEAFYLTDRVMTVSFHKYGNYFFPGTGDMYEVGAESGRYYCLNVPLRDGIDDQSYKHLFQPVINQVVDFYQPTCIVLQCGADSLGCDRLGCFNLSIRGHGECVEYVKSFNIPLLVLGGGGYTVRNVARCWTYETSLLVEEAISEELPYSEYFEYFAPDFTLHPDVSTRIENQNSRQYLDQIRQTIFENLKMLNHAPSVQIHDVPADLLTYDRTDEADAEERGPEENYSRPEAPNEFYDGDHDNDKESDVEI
Sequence of Histone deacetylase 7 (Q8WUI4 whole entry): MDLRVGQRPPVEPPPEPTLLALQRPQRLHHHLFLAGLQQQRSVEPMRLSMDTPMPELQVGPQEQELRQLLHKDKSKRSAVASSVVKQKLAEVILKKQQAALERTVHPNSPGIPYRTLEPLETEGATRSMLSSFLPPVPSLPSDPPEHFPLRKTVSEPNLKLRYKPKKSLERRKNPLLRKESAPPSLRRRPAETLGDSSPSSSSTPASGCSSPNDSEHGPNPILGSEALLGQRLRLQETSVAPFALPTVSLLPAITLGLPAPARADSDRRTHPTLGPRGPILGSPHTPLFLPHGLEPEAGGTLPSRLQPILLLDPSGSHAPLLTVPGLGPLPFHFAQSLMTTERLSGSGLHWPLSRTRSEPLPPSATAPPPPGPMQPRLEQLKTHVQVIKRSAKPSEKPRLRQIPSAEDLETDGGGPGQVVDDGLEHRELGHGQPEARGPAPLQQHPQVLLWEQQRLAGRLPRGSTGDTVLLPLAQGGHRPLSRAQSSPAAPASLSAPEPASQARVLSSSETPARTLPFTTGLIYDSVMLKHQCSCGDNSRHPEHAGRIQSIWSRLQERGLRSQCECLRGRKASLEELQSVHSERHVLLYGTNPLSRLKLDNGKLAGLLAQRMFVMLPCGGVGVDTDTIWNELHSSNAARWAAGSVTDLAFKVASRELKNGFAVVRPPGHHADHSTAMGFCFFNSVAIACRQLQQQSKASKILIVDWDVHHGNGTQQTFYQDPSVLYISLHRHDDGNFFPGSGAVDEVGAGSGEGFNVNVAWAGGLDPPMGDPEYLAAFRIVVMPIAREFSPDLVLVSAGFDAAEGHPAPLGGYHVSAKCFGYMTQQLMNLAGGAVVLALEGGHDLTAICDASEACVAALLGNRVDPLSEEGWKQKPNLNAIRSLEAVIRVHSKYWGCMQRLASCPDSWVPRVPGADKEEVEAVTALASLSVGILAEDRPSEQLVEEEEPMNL

In the case of `C[C@@H]1CN(C(=O)Nc2ccc(-c3nc(N4CCOCC4)c4cnn(CCCCCCC(=O)NO)c4n3)cc2)CCO1`, the Activity [1] was 4.81%, the Activity [2] was 2.84% and the inhibition [3] was “Active”. For the same compound, the inhibition [4] was “Active”, the inhibition [5] was “Dose-dependent effect” and the pIC50 [6] was 8.83. The viability at 0.04 µM [7] was 70.1%, the Activity [8] was 38.2% and the inhibition [9] was 57.3%. For the same compound, the Activity [10] was 34.16%, the inhibition [11] was “Dose-dependent effect” and the Activity [12] was 25.8%. The Activity [13] was 33.77%, the Activity [14] was 37.6% and the viability at 0.02 µM [15] was 92.6%. The pIC50 [16] was under 6.00, the Activity [17] was 12.6% and the Activity [18] was 7.95%. The Activity [19] was 61.9%, the Activity [20] was 1.62% and the Activity [21] was 52.62%. The Activity [22] was 22.05%, the Activity [23] was “Non-Toxic” and the Activity [24] was 24.4%.
